Published values of several laboratories.
Compare with care: the assays were run in different laboratories.
TAOK2: Serine/threonine-protein kinase TAO2 (TAOK2, Homo sapiens, UniProt Q9UL54)
PIK3C2A: Phosphatidylinositol 4-phosphate 3-kinase C2 domain-containing subunit alpha (PIK3C2A, Homo sapiens, UniProt O00443)

CCN(CC)CCCC[C@H](NC(=O)[C@H](CC(C)C)NC(=O)[C@H](C)NC(=O)[C@H](Cc1ccccc1)NC(=O)c1ccc(C(C)(C)C)cc1)C(=O)N[C@@H](CO)C(=O)OC — remaining binding (Nociceptin receptor (OPRL1, Homo sapiens, UniProt P41146); ligand displacement, radioligand; 10 µM): 76.8%
COc1cc(Nc2ncc(F)c(Nc3ccc4c(n3)NC(=O)C(C)(C)O4)n2)cc(OC)c1OC — inhibition (TAOK2; binding; 10 µM): 88%
Cn1cc(-c2cc(F)cc(N3CCn4c(cc5c4CCCC5)C3=O)c2CO)cc(Nc2ccc(N3CCN(C4COC4)CC3)cn2)c1=O — inhibition (PIK3C2A; enzyme activity, inhibitor; 0.1 µM): -2%
Nc1ncc(-c2nc(N3CCOCC3)nc(N3CCOCC3)n2)c(C(F)F)n1 — remaining activity (cGMP-inhibited 3',5'-cyclic phosphodiesterase 3A (PDE3A, Homo sapiens, UniProt Q14432); enzyme activity, inhibitor; 10 µM): 39.1%
Cc1nn(C)cc1-c1nc2c(N3CCN(Cc4ccc(Cl)cc4)CC3)c(Cl)cnc2[nH]1 — remaining binding (Rhodopsin kinase GRK1 (GRK1, Homo sapiens, UniProt Q15835); binding, competition with immobilised ligand; 1 µM): 100%
C#Cc1n[nH]c2c(-c3cn([C@@H](C)c4ccccc4)c(=O)[nH]c3=O)cc(F)cc12 — inhibition (Mitogen-activated protein kinase 14 (MAPK14, Homo sapiens, UniProt Q16539); enzyme activity, inhibitor; 0.1 µM): 2.1%
CC[C@H](C)[C@@H](C(=O)O[C@@H](CC(C)C)C(=O)N[C@@H](CC(C)C)C(=O)N[C@@H](C)/C=C/C(=O)N1C(=O)C=C(OC)[C@@H]1C)N(C)C — kinact/KI (Falcipain-3 (FP3, Plasmodium falciparum 3D7, UniProt Q8IIL0); enzyme activity, inhibitor, fluorescence; pH 6): 7030 M⁻¹ s⁻¹
C#Cc1n[nH]c2c(-c3cn(C(C)c4ccccn4)c(=O)[nH]c3=O)cc(F)cc12 (centres unmarked) — inhibition (PIK3C2A; enzyme activity, inhibitor; 1 µM): 8.9%
Cn1cc(-c2cccc(N3CCc4c(sc5c4CC(C)(C)C5)C3=O)c2CO)cc(Nc2ccncn2)c1=O — inhibition (Serine/threonine-protein kinase PAK 3 (PAK3, Homo sapiens, UniProt O75914); enzyme activity, inhibitor; 1 µM): -3%
CCCCCc1cc(O)c(C/C=C(\C)CCC=C(C)C)c(O)c1 — remaining activity (Polyunsaturated fatty acid lipoxygenase ALOX12 (ALOX12, Homo sapiens, UniProt P18054); enzyme activity in cells, inhibitor; PMNL; 10 µM): 152%
COc1ncccc1-c1cnn2ccc(N3CCN(C(=O)OC(C)C)CC3)nc12 — remaining binding (TAOK2; binding, competition with immobilised ligand; 1 µM): 64%
